For one assay, the target named is T1, Telomere resolvase ResT (Borrelia burgdorferi (strain ATCC 35210 / B31 / CIP 102532 / DSM4680), UniProt O50979).
T1 sequence (O50979 whole entry): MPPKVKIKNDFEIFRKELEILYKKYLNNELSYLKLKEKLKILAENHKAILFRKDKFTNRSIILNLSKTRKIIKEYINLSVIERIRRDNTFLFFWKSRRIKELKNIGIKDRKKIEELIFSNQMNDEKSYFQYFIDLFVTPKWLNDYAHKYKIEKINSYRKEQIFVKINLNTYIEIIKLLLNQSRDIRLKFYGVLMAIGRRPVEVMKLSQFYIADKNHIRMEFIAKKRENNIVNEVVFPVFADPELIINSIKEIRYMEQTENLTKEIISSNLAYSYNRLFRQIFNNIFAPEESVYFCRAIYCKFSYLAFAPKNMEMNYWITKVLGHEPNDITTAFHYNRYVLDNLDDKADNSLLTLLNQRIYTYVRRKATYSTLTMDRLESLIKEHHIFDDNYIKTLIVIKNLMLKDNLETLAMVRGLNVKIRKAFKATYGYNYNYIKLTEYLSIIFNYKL
The assay can be described thus: Inhibition of Borrelia burgdorferi telomere resolvase by gel-based telomere resolution assay. On the set-up: species or system Borreliella burgdorferi.

Assay [1] addresses T2, Telomere resolvase ResT (Borrelia burgdorferi (strain ATCC 35210 / B31 / CIP 102532 / DSM4680)) (UniProt O50979).
T2 sequence (whole entry): T1 sequence (O50979 whole entry)
The assay can be described thus: Inhibition of Borrelia burgdorferi telomere resolvase assessed as DNA cleavage at 10 uM. The note with it: Borreliella burgdorferi.

For assay [2], the target named is T2, Telomere resolvase ResT (Borrelia burgdorferi (strain ATCC 35210 / B31 / CIP 102532 / DSM4680)). Description: Inhibition of Borrelia burgdorferi telomere resolvase assessed as inhibition of telomere resolution at 10 uM. Particulars: Borreliella burgdorferi.
Assay [3] has the same target. Description: Inhibition of Borrelia burgdorferi telomere resolvase 164-449 sequence assessed as inhibition of DNA binding activity at 10 uM by electrophoretic mobility shift assay. The note with it: Borreliella burgdorferi. A general note: A gel shift assay detects complexes by their altered migration in electrophoresis.
The target is the same in assay [4]. Description: Inhibition of Borrelia burgdorferi telomere resolvase assessed as reduction in DNA cleavage at 10 uM. The note with it: Borreliella burgdorferi. In outline:
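Cleavage-step assay with 5′-bridging phosphorothiolate oligonucleotide substrate (OGCB116+OGCB117), 5.4 nM, 32P-labeled. Recombinant ResT at 165 nM, 10% DMSO final, 25 mM Tris-HCl pH 8.5, 100 mM NaCl, 1 mM EDTA, 25% glycerol. 30 min at 30°C, stopped with 0.1% SDS. Covalent protein–DNA complex resolved on 5% SDS-polyacrylamide gel, phosphorimager. Expressed relative to ResT+DMSO control.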

As a reminder, the IC50 is the midpoint of a concentration-inhibition curve. For orientation: inhibition means the share of the control response that was lost under treatment. Take `C[C@H](CCC(=O)O)[C@H]1CC[C@H]2[C@@H]3CC[C@@H]4CCCC[C@]4(C)[C@H]3CC[C@@]12C`: inhibition against Telomere resolvase ResT was half-maximal at 1.96 µM (IC50). In addition, the % cleavage relative to control in assay [1] worked out at 79%. Moreover, the inhibition in assay [2] was ≥ 70%. For the same compound, in assay [3], the % binding relative to control was 14%.

With `O=C(O)c1ccc(-c2nc(-c3ccc(-c4ccccc4)cc3)c(-c3ccc(-c4ccccc4)cc3)[nH]2)cc1`, at Telomere resolvase ResT, the IC50 came to 9.52 µM. For the same compound, the % cleavage relative to control in assay [1] worked out at 43%. Also, the inhibition in assay [2] was ≥ 70%. Besides, in assay [3], the % binding relative to control is 33%.

Take `O=C(O)CCCCCCCCCCCCC1C=CCC1` (centres undefined): the midpoint of inhibition against Telomere resolvase ResT, the IC50, lay at 2.62 µM. The % cleavage relative to control in assay [1] was 75%. Besides, in assay [2], the inhibition is ≥ 70%. Also, the % binding relative to control in assay [3] came to 5%.

Consider `COc1cc(O)c2c(c1)oc(=O)c1c3cc(O)c(O)cc3oc21` [WEDELOLACTONE], for which, at Telomere resolvase ResT, the IC50 was 8.67 µM. The inhibition in assay [4] is 6%; in assay [2], ≥ 70%.

Compound `O=C(O)c1ccc2c3c(cccc13)C(=O)N(c1ccc(-c3nc4ccc(N5C(=O)c6cccc7c(C(=O)O)ccc(c67)C5=O)cc4[nH]3)cc1)C2=O` gave a concentration for half-maximal inhibition (IC50) against Telomere resolvase ResT of 3.16 µM. Besides, the % cleavage relative to control in assay [1] was 65%. Further, the inhibition in assay [2] is ≥ 70%. For the same compound, the % binding relative to control in assay [3] is 16%.

(Values after ChEMBL document CHEMBL1649208, “High-throughput screening identifies three inhibitor classes of the telomere resolvase from the lyme disease spirochete” (Antimicrob Agents Chemother, 2009).)
